According to ChEMBL document CHEMBL1240369, “Antiviral efficacy of the novel compound BIT225 against HIV-1 release from human macrophages” (Antimicrob Agents Chemother, 2010):
The source made the active and inactive calls. The calls are words filed in the database; no cut-off is given here.

Biological target: Protease (Human immunodeficiency virus 1) (UniProt Q9YQ12)
Test: Inhibition of HIV1 protease assessed as substrate cleavage by cell free assay
In short: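 Cell-free fluorometric protease assay: compound (1–100 μM) was premixed with 2 μM quenched HIV-1 protease substrate 1. Background fluorescence (ex 340/em 490 nm) was read every 5 s for 5 min. HIV-1 protease was then added at 1.5% and cleavage followed for a further 5 min. LPV and EFV served as controls.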

Chain of Protease (Human immunodeficiency virus 1) (Q9YQ12 as listed by the source): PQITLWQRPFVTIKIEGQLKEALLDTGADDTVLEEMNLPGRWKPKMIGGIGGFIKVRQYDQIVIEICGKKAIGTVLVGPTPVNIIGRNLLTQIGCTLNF

Row | SMILES | Activity
1 | Cc1cccc(C)c1OCC(=O)N[C@@H](Cc1ccccc1)[C@@H](O)C[C@H](Cc1ccccc1)NC(=O)[C@H](C(C)C)N1CCCNC1=O | Active
2 | O=C1Nc2ccc(Cl)cc2[C@@](C#CC2CC2)(C(F)(F)F)O1 | inactive
